Compound activity: PubChem BioAssay, several laboratories
FXIIa inh: factor XIIa (human) inhibition. P00748. purified FXIIa, Boc-QGR-AMC fluorogenic substrate, 2 h. inhibition, % at 5 µM. 220,000 tested, 0.3% active. AID 800; in the data active = inhibition above about 40%;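 note: 0% = enzyme with no compound and 100% = blank without enzyme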
m-calpain inh: calpain II (pig) inhibition; 220,000 tested, 0.37% active; inhibition, % at 16 µM; AID 1236; purified calpain II, fluorogenic peptide substrate, 30 min;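 active = inhibition above about 50%, limit read from the data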
FXIa inh: inhibitors of human coagulation factor XIa; purified FXIa, Boc-Glu-Ala-Arg-AMC fluorogenic substrate; inhibition, % at 5 µM; 220,000 tested, 0.14% active; AID 798;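 active = inhibition of at least 40%; inactive = inhibition below 40%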;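 note: fluorescence of freed AMC excited at 355 nm; 0% = enzyme without compound and 100% = no enzyme blank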
hK5 inh: blocks human kallikrein 5 protease activity. Q9Y337. recombinant hK5, fluorogenic AMC substrate cleavage. inhibition, % at 5 µM. 210,000 tested, 0.59% active. AID 873;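 active = inhibition of 40% or more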;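 note: 0% = enzyme controls without compound and 100% = no-enzyme blanks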
Thrombin inh: thrombin (human) inhibition. P00734. alpha-thrombin, Boc-VPR-AMC fluorogenic substrate cleavage. inhibition, % at 5 µM. 220,000 tested, 0.26% active. AID 1046;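 active = inhibition at or above 40%; inactive = inhibition below 40%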;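 note: 0% = enzyme with no compound and 100% = wells without enzyme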
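Material: Human alpha-thrombin protein | Buffer or medium: pH 7.5 Tris-saline with Tween 20 | Reagent: Boc-VPR-AMC substrate, 15 µM final | Schedule: Reaction at ambient temperature | Detection: AMC fluorescence at 355 nm excitation and 460 nm emission | Evaluation: Percent inhibition scaled between no-compound controls and no-enzyme blanks | Controls: no-compound enzyme wells and no-enzyme blanks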
Furin inhibitor: human furin inhibition | P09958 | purified furin, fluorogenic substrate cleavage | inhibition, % at 20 µM or 30 µM | 220,000 tested, 0.061% active | AID 463115; in the data active = inhibition above about 25%
Target sequence (P09958 108-714 limits assumed): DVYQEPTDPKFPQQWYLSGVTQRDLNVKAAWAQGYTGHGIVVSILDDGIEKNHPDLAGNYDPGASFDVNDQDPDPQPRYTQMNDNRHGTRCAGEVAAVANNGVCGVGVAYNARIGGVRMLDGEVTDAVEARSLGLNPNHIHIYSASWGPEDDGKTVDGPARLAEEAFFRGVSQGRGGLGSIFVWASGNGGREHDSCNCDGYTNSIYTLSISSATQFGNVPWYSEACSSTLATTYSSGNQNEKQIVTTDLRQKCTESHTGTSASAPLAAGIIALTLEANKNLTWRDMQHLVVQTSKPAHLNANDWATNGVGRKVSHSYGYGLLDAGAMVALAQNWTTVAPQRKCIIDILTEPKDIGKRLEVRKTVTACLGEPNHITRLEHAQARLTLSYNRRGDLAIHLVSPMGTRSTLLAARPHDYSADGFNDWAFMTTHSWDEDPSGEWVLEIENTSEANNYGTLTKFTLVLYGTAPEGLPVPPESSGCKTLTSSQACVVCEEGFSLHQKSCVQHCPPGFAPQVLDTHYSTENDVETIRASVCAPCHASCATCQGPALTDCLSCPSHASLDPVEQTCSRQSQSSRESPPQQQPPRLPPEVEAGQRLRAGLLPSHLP
* hit, by the source's call. Rows were chosen to be rich in hits. Some 1.4% of all compounds tested hit in one or more screens of this group.

COc1ccc(Cl)cc1NC(=O)Nc1cn(C)nc1C was read as FXIIa inh 21, m-calpain inh 5, FXIa inh 45*, hK5 inh 57*, Thrombin inh 6 and Furin inhibitor -2.
Screening CCCCNS(=O)(=O)c1ccc2nc(SCC(=O)Nc3ccccc3Cl)[nH]c2c1 returned FXIIa inh 14, m-calpain inh 56*, FXIa inh 9, hK5 inh -4, Thrombin inh -6 and Furin inhibitor -3.
For CCN1CCN(c2cc(C(C)C)nc3c(-c4ccccc4)c(C)nn23)CC1 the results were FXIIa inh 3, m-calpain inh -2, FXIa inh 1, hK5 inh 1, Thrombin inh -1 and Furin inhibitor -6.
C#CCOc1nc(Nc2cccc([N+](=O)[O-])c2)nc(OCC#C)n1 was read as FXIIa inh 41*, m-calpain inh 37, FXIa inh 5, hK5 inh 22, Thrombin inh 5 and Furin inhibitor -11.
CCN(CC)S(=O)(=O)c1cccc(NC(=O)/C=C/c2cccc([N+](=O)[O-])c2)c1 was read as FXIIa inh 4, m-calpain inh 23, FXIa inh 9, hK5 inh 67*, Thrombin inh 95* and Furin inhibitor -9.
For COc1cc(CC(=O)Nc2nccs2)cc(OC)c1OC the results were FXIIa inh 3, m-calpain inh 21, FXIa inh -1, hK5 inh 43*, Thrombin inh 5 and Furin inhibitor -10.
`Cc1ccc(-n2c([S-])c(C(=O)Nc3ccc(OC(F)F)cc3)[n+]3ccc(C(=O)NCCO)cc23)cc1C` gave FXIIa inh 12, m-calpain inh -18, FXIa inh 0, hK5 inh 1, Thrombin inh 0 and Furin inhibitor -20.
Screening COc1cc(-c2ccc(Nc3ccccc3C(=O)O)c(OC)c2)ccc1Nc1ccccc1C(=O)O returned FXIIa inh 12, m-calpain inh 55*, FXIa inh 10, hK5 inh 4, Thrombin inh 4 and Furin inhibitor -6.
COc1cnc(SCc2c(Cl)cccc2Cl)nc1Cl was read as FXIIa inh 10, m-calpain inh 51*, FXIa inh 1, hK5 inh -4, Thrombin inh 2 and Furin inhibitor -8.
`CC(C)Cn1c(-c2csc(C(C)C)c2)n[nH]c1=S` gave FXIIa inh 6, m-calpain inh 54*, FXIa inh -1, hK5 inh -3, Thrombin inh -4 and Furin inhibitor -15.
`Brc1ccc(-c2cnco2)cc1` gave FXIIa inh 10, m-calpain inh -4, FXIa inh 6, Thrombin inh 2 and Furin inhibitor -18.
Screening C/C(=N\Nc1ccc(F)cc1F)c1ccc(Br)s1 returned FXIIa inh 0, m-calpain inh -5, FXIa inh -4, hK5 inh -5, Thrombin inh -2 and Furin inhibitor -20.
`CC(=O)Nc1ccc(-c2csc(NCc3ccco3)n2)cc1` gave FXIIa inh 15, m-calpain inh -21, FXIa inh 10, hK5 inh -6, Thrombin inh 3 and Furin inhibitor -24.
`COc1cccc(C(=O)N/N=C/c2ccc(OC3CSC3)cc2)c1` gave FXIIa inh 25, m-calpain inh 8, FXIa inh 19, hK5 inh 45*, Thrombin inh 25 and Furin inhibitor -15.
Screening CCC(C(=O)OCC(=O)Nc1ccc(SC(F)F)cc1)c1ccccc1 (stereo not given) returned FXIIa inh -2, m-calpain inh 51*, FXIa inh 3, hK5 inh 24, Thrombin inh 51* and Furin inhibitor -10.
For Cc1ccc(NC2(C#N)C(=O)Nc3ccccc32)cc1C (stereo not given) the results were FXIIa inh 0, m-calpain inh -24, FXIa inh -3, hK5 inh 2, Thrombin inh -14 and Furin inhibitor -34.
Screening O=C(O)c1ccccc1-n1c2ccccc2c2ccccc21 returned FXIIa inh 5, m-calpain inh -12, FXIa inh 2, hK5 inh 12, Thrombin inh -12 and Furin inhibitor -17.
O=C1C=C(c2ccc(Cl)cc2)OC2(CCCC2)O1 was read as FXIIa inh 13, m-calpain inh -5, FXIa inh -2, hK5 inh 11, Thrombin inh -4 and Furin inhibitor 29*.
For COc1cc2c(cc1NC(=O)C(C)OC(=O)c1ccc(S(=O)(=O)Nc3ccccc3Cl)cc1)oc1ccccc12 (stereo not given) the results were FXIIa inh 2, m-calpain inh -93, FXIa inh 0, hK5 inh 6, Thrombin inh -5 and Furin inhibitor -21.
For NC(=O)Nc1ccc(C(=O)OCC(=O)Nc2cccc(S(=O)(=O)NC3=NCCCCC3)c2)cc1 the results were FXIIa inh 9, m-calpain inh 2, FXIa inh -1, hK5 inh 14, Thrombin inh 0 and Furin inhibitor -14.
For CCOC(=O)c1ccc(NC(=O)COc2ccccc2CNC2CCCC2)cc1 the results were FXIIa inh 5, m-calpain inh -6, FXIa inh -4, hK5 inh 1, Thrombin inh -4 and Furin inhibitor -20.
For CCCN1CCN(C(=O)Cn2cnc3ccc(S(=O)(=O)N4CCC(C)CC4)cc3c2=O)CC1 the results were FXIIa inh 3, m-calpain inh -11, FXIa inh -5, hK5 inh -12, Thrombin inh -17 and Furin inhibitor -10.
CCC(=O)c1c(NC(C)C)cc(C)oc1=O was read as FXIIa inh -8, m-calpain inh -10, FXIa inh -6, hK5 inh -25, Thrombin inh 1 and Furin inhibitor -32.
For C[n+]1nc(Nc2cccc3ccccc23)sc1-c1ccc(C(=O)O)cc1 the results were FXIIa inh 9, m-calpain inh -27, FXIa inh 5, hK5 inh 5, Thrombin inh 2 and Furin inhibitor -26.
Screening O=C(CCCCCN1C(=O)c2cccc3cccc(c23)C1=O)NCCO returned FXIIa inh 10, m-calpain inh -54, FXIa inh 2, hK5 inh -24, Thrombin inh 3 and Furin inhibitor -14.
For Cc1cc(N2C(=O)C3C4CC(C(Br)C4Br)C3C2=O)no1 (stereo not given) the results were FXIIa inh 15, m-calpain inh -5, FXIa inh 10, hK5 inh -7, Thrombin inh 2 and Furin inhibitor -19.
`COc1cccc(CNc2ccc(F)c([N+](=O)[O-])c2)c1O` gave FXIIa inh 6, m-calpain inh 84*, FXIa inh -3, hK5 inh 1, Thrombin inh -4 and Furin inhibitor -25.
For CCc1nccn1C(=O)c1cnn2c(C(F)F)cc(-c3ccc(C)cc3)nc12 the results were FXIIa inh 3, m-calpain inh inactive, FXIa inh -2, hK5 inh -24, Thrombin inh 77* and Furin inhibitor -12.
